In ChEMBL document CHEMBL1144010, “Synthesis and in vitro opioid receptor functional antagonism of analogues of the selective kappa opioid receptor antagonist (3R)-7-hydroxy-N-((1S)-1-{[(3R,4R)-4-(3-hydroxyphenyl)-3,4-dimethyl-1-piperidinyl]methyl}-2-methylpropyl)-1,2,3,4-tetrahydro-3-isoquinolinecarboxamide (JDTic)” (J Med Chem, 2008):

Key:
[1] = test system: CHO; assay: Selectivity for human cloned kappa opioid receptor over human cloned mu opioid receptor expressed in CHO cells; assay type: cell-based
[2] = test system: CHO; assay: Selectivity for human cloned kappa opioid receptor over human cloned delta opioid receptor expressed in CHO cells; assay type: cell-based
[3] = target: Delta-type opioid receptor (Homo sapiens) (UniProt P41143); assay: Antagonist activity at human cloned delta opioid receptor expressed in CHO cells assessed as inhibition of DPDPE-stimulated [35S]GTP-gamma-S binding; assay type: functional, cell-based
In short: (§1)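 Agonist concentration-response curves for stimulated [35S]GTPγS binding are run with and without a single concentration of test compound. Ke = [L]/(DR−1), where DR is the ratio of agonist EC50 with and without compound.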

[4] = target: Mu-type opioid receptor (Homo sapiens) (UniProt P35372); assay: Antagonist activity at human cloned mu opioid receptor expressed in CHO cells assessed as inhibition of DAMGO-stimulated [35S]GTPgammaS binding; assay type: functional, cell-based; in short: as §1
[5] = target: Kappa-type opioid receptor (Homo sapiens) (UniProt P41145); assay: Antagonist activity at human cloned kappa opioid receptor expressed in CHO cells assessed as inhibition of U69593-stimulated [35S]GTP-gamma-S binding; assay type: functional, cell-based; in short: as §1
Sequence of Kappa-type opioid receptor (Homo sapiens) (P41145 whole entry): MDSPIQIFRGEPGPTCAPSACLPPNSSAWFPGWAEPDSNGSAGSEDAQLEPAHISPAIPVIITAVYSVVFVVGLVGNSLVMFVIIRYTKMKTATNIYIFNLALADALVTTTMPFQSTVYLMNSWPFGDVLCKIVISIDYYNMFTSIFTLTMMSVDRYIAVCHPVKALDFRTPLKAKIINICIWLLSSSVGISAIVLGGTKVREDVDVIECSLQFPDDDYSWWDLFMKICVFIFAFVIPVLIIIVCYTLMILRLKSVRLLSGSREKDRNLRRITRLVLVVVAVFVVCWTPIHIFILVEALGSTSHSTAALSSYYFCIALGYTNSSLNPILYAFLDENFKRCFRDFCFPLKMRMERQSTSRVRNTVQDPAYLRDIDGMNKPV

Sequence of Mu-type opioid receptor (Homo sapiens) (P35372 whole entry): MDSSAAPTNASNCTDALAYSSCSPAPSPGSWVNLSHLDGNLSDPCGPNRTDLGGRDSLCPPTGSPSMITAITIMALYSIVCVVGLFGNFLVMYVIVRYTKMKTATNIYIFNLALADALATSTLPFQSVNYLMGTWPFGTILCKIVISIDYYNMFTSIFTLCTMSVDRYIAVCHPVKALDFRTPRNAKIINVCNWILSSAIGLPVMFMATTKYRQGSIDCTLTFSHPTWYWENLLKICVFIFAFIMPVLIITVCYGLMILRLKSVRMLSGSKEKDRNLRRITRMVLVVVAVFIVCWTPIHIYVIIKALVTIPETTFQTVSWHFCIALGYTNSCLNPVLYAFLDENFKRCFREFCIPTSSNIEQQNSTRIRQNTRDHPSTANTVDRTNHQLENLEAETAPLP
Sequence of Delta-type opioid receptor (Homo sapiens) (P41143 whole entry): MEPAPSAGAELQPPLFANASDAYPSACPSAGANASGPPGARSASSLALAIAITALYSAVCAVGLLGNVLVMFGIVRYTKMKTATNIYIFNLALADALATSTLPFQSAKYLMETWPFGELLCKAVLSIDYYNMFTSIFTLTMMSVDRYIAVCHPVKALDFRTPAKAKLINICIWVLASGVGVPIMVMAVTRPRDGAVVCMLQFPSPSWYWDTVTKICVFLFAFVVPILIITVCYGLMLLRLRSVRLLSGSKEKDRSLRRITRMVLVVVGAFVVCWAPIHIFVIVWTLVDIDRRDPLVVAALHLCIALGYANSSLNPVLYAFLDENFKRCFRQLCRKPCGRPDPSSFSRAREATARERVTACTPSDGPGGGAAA

SMILES | Ratio Ke [1] | Ratio Ke [2] | Ke [3] [nM] | Ke [4] [nM] | Ke [5] [nM]
CC(C)[C@@H](CN1CC[C@@](C)(c2cccc(O)c2)[C@@H](C)C1)NC(=O)c1cnc2cc(O)ccc2c1 | 5.2 | 25 | 229 | 48 | 9.3
CC(C)CN(CCN1CC[C@@](C)(c2cccc(O)c2)[C@@H](C)C1)C(=O)[C@H]1Cc2ccc(O)cc2CN1 | 0.5 | 21 | 39 | 1 | 1.9
CC(C)[C@@H](CN1CC[C@@](C)(c2cccc(O)c2)[C@@H](C)C1)NC(=O)c1nc2ccc(O)cc2[nH]1 | 0.7 | 13 | 290 | 15.6 | 22.4
CC(C)[C@@H](CN1CC[C@@](C)(c2cccc(O)c2)[C@@H](C)C1)NC(=O)c1cc2ccc(O)cc2[nH]1 | 0.7 | 3 | 97 | 23.8 | 34.1
CC(C)[C@@H](CN1CC[C@@](C)(c2cccc(O)c2)[C@@H](C)C1)NC(=O)[C@H]1Cc2ccc(O)cc2CN1 | 1250 | 3800 | – | – | –
COc1ccc2c(c1)CCN(CC(=O)N[C@H](CN1CC[C@@](C)(c3cccc(O)c3)[C@@H](C)C1)C(C)C)C2 | 0.4 | 3 | 76 | 11.4 | 26
COc1ccc2c(c1)CN[C@@H](C(=O)N[C@H](CN1CC[C@@](C)(c3cccc(O)c3)[C@@H](C)C1)C(C)C)C2 | 857 | 1980 | 118 | 51.4 | 0.06
CC[C@H](C)[C@@H](CN1CC[C@@](C)(c2cccc(O)c2)[C@@H](C)C1)NC(=O)[C@H]1Cc2ccc(O)cc2CN1 | 100 | 800 | 24 | 3 | 0.03
CC(C)[C@@H](CN1CC[C@@](C)(c2cccc(O)c2)[C@@H](C)C1)NC(=O)[C@H]1Cc2ccc(NS(C)(=O)=O)cc2CN1 | 4.4 | 27 | 106 | 17.7 | 4
COc1ccc2nc(C(=O)N[C@H](CN3CC[C@@](C)(c4cccc(O)c4)[C@@H](C)C3)C(C)C)[nH]c2c1 | 0.3 | 3.6 | 102 | 8.5 | 28.4
COc1ccc2cc(C(=O)N[C@H](CN3CC[C@@](C)(c4cccc(O)c4)[C@@H](C)C3)C(C)C)[nH]c2c1 | 1.3 | 26 | 282 | 13.7 | 10.9
CC(C)[C@@H](CN1CC[C@@](C)(c2cccc(O)c2)[C@@H](C)C1)NC(=O)CN1CCc2cc(O)ccc2C1 | 5.5 | 105 | 408 | 21.4 | 3.9
CC(C)[C@@H](CN1CC[C@@](C)(c2cccc(O)c2)[C@@H](C)C1)NC(=O)c1c[nH]c2cc(O)ccc12 | 1.1 | 50 | 224 | 4.8 | 4.5
CC(C)[C@@H](CN1CC[C@@](C)(c2cccc(O)c2)[C@@H](C)C1)NC(=O)[C@H]1Cc2ccc([N+](=O)[O-])cc2CN1 | 1.2 | 10 | 65 | 7.9 | 6.4
CC(C)[C@@H](CN1CC[C@@](C)(c2cccc(O)c2)[C@@H](C)C1)NC(=O)[C@H]1Cc2ccccc2CN1 | – | – | – | – | 56
CC(C)[C@@H](CN1CC[C@@](C)(c2cccc(O)c2)[C@@H](C)C1)NC(=O)[C@H]1Cc2ccc(N)cc2CN1 | 63 | 1860 | 373 | 12.6 | 0.2
COc1ccc2cc(C(=O)N[C@H](CN3CC[C@@](C)(c4cccc(O)c4)[C@@H](C)C3)C(C)C)cnc2c1 | 1.7 | 14 | 158 | 19.5 | 11.4
CC(=O)Nc1ccc2c(c1)CN[C@@H](C(=O)N[C@H](CN1CC[C@@](C)(c3cccc(O)c3)[C@@H](C)C1)C(C)C)C2 | 7.9 | 396 | 555 | 11 | 1.4
CC(C)[C@@H](CN1CC[C@@](C)(c2cccc(O)c2)[C@@H](C)C1)NC(=O)CN1CCc2ccc(O)cc2C1 | 0.4 | 7.5 | 177 | 9.2 | 23.5
COc1ccc2c(c1)CN(CC(=O)N[C@H](CN1CC[C@@](C)(c3cccc(O)c3)[C@@H](C)C1)C(C)C)CC2 | 1 | 3 | 51.7 | 17.7 | 16.8
CC(C)CCN(CCN1CC[C@@](C)(c2cccc(O)c2)[C@@H](C)C1)C(=O)[C@H]1Cc2ccc(O)cc2CN1 | 0.4 | 8 | 9.3 | 0.5 | 1.2
